Active and inactive are the calls of the source. No cut-off for these calls is given here.
The substances below were run on Staphylococcus aureus (assay: Antimicrobial activity against Staphylococcus aureus isolate 1 with AMC-AMP-CIP-ERY-GEN-OXA-RIF resistance phenotype at twofold the bactericidal concentration within 30 mins).
Assay type: functional, organism-based
Summary of the method: (§1)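 Time-kill in 10 mM sodium phosphate buffer, pH 7.4: 1 × 10^7 CFU/ml mid-log clinical isolate (10 μl) exposed at 37°C to peptide at the 1.5-h bactericidal concentration or twofold that, in 100 μl. Samples taken from 2 min onward, plated on tryptone soy agar, CFU counted after 24 h at 37°C. Killing taken as ≥3 log10 CFU/ml drop.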

Substance | Activity
H-FLPLIGRVLSGIL-NH2 [TEMPORIN A] | inactive

These substances were tested on Acinetobacter baumannii (assay: Antimicrobial activity against Acinetobacter baumannii isolate 3 with AMP-AMC-CFZ-CIP-IPM-SXT-TET-TOB resistance phenotype assessed as time to kill at bactericidal concentration).
Assay type: functional
Summary of the method: as §1

Substance | Time
H-FLPLIGRVLSGIL-NH2 [TEMPORIN A] | >=30 min

What follows are substances tested on Enterococcus faecium (assay: Bactericidal activity against Enterococcus faecium isolate 6 with AMP-AMC-CLI-CRO-CTX-CIP-ERY-GEN-KAN-LVX-SXT-VAN resistance phenotype assessed as concentration required for >= 3 log10 CFU/ml reduction in viable bacteria in sodium phosphate buffer at pH 7.4 after 1.5 hrs by liquid microdilution assay).
Assay type: functional
Summary of the method: (§2)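 Clinical multidrug-resistant isolates grown to mid-log in tryptone soy broth and stored frozen. Exponential cells resuspended in 10 mM sodium phosphate buffer, pH 7.4, at 1 × 10^7 CFU/ml; 10 μl incubated with graded peptide concentrations in 100 μl at 37°C for 1.5 h. Plated on tryptone soy agar, CFU read after 24 h at 37°C. Peptide stocks in 20% ethanol.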

Substance | Activity
H-FLPLIGRVLSGIL-NH2 [TEMPORIN A] | 12 µM

These substances were tested on Pseudomonas aeruginosa (assay: Bactericidal activity against Pseudomonas aeruginosa isolate 1 with AMP-CFZ-CIP-CTX-CXM-GEN-LVX-SXT-TET resistance phenotype assessed as concentration required for >= 3 log10 CFU/ml reduction in viable bacteria in 20% heat-inactivated human serum after 1.5 hrs by liquid microdilution assay).
Assay type: functional
Summary of the method: (§3)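 The buffer microdilution kill assay (1 × 10^7 CFU/ml mid-log cells, 10 μl in 100 μl, 37°C, 1.5 h, CFU on tryptone soy agar after 24 h) with serum added to 20% or 40% final. Serum was pooled from five healthy donors, clotted at room temperature, spun at 300 × g and heat-inactivated at 56°C for 30 min.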

Substance | Activity
H-FLPLIGRVLSGIL-NH2 [TEMPORIN A] | >194 µM

The substances below were run on Stenotrophomonas maltophilia (assay: Bactericidal activity against Stenotrophomonas maltophilia isolate 1 with AMK-CIP-CTX-IPM-MEM-SAM-TZP resistance phenotype assessed as concentration required for >= 3 log10 CFU/ml reduction in viable bacteria in sodium phosphate buffer at pH 7.4 after 1.5 hrs by liquid microdilution assay).
Assay type: functional
Summary of the method: as §2

Substance | Activity
H-FLPLIGRVLSGIL-NH2 [TEMPORIN A] | 48 µM

Each substance was assayed on Staphylococcus aureus (assay: Bactericidal activity against Staphylococcus aureus isolate 3 with AMC-AMP-CIP-ERY-GEN-LVX-OXA resistance phenotype assessed as concentration required for >= 3 log10 CFU/ml reduction in viable bacteria in sodium phosphate buffer at pH 7.4 after 1.5 hrs by liquid microdilution assay).
Assay type: functional
Summary of the method: as §2

Substance | Activity
H-FLPLIGRVLSGIL-NH2 [TEMPORIN A] | 12 µM

What follows are substances tested on Acinetobacter baumannii (assay: Bactericidal activity against Acinetobacter baumannii isolate 1 with AMP-AMC-CFZ-CIP-IPM-LVX-PIP-SXT-TET resistance phenotype assessed as concentration required for >= 3 log10 CFU/ml reduction in viable bacteria in sodium phosphate buffer at pH 7.4 after 1.5 hrs by liquid microdilution assay).
Assay type: functional
Summary of the method: as §2

Substance | Activity
H-FLPLIGRVLSGIL-NH2 [TEMPORIN A] | 24 µM

The substances below were run on Acinetobacter baumannii (assay: Bactericidal activity against Acinetobacter baumannii isolate 3 with AMP-AMC-CFZ-CIP-IPM-SXT-TET-TOB resistance phenotype assessed as concentration required for >= 3 log10 CFU/ml reduction in viable bacteria in 20% heat-inactivated human serum after 1.5 hrs by liquid microdilution assay).
Assay type: functional
Summary of the method: as §3

Substance | Activity
H-FLPLIGRVLSGIL-NH2 [TEMPORIN A] | >193 µM

Each substance was assayed on Pseudomonas aeruginosa (assay: Bactericidal activity against Pseudomonas aeruginosa isolate 2 with AMP-CFZ-CIP-CTX-CXM-GEN-LVX-IPM-MEM-SXT-TET resistance phenotype assessed as concentration required for >= 3 log10 CFU/ml reduction in viable bacteria in sodium phosphate buffer at pH 7.4 after 1.5 hrs by liquid microdilution assay).
Assay type: functional
Summary of the method: as §2

Substance | Activity
H-FLPLIGRVLSGIL-NH2 [TEMPORIN A] | 48 µM

Each substance was assayed on Enterococcus faecium (assay: Bactericidal activity against Enterococcus faecium isolate 3 with AMP-CIP-CTX-ERY-GEN-LVX-SXT-TEC-VAN resistance phenotype assessed as concentration required for >= 3 log10 CFU/ml reduction in viable bacteria in 20% heat-inactivated human serum after 1.5 hrs by liquid microdilution assay).
Assay type: functional
Summary of the method: as §3

Substance | Activity
H-FLPLIGRVLSGIL-NH2 [TEMPORIN A] | 48 µM

These substances were tested on Pseudomonas aeruginosa (assay: Antimicrobial activity against Pseudomonas aeruginosa isolate 1 with AMP-CFZ-CIP-CTX-CXM-GEN-LVX-SXT-TET resistance phenotype at bactericidal concentration after 30 mins by time kill assay).
Assay type: functional, organism-based
Summary of the method: as §1

Substance | Activity
H-FLPLIGRVLSGIL-NH2 [TEMPORIN A] | inactive

These substances were tested on Staphylococcus aureus (assay: Bactericidal activity against Staphylococcus aureus isolate 1 with AMC-AMP-CIP-ERY-GEN-OXA-RIF resistance phenotype assessed as concentration required for >= 3 log10 CFU/ml reduction in viable bacteria in sodium phosphate buffer at pH 7.4 after 1.5 hrs by liquid microdilution assay).
Assay type: functional
Summary of the method: as §2

Substance | Activity
H-FLPLIGRVLSGIL-NH2 [TEMPORIN A] | 12 µM

What follows are substances tested on Staphylococcus aureus (assay: Bactericidal activity against Staphylococcus aureus isolate 2 with AMC-AMP-CIP-ERY-GEN-LVX-OXA-RIF-TET resistance phenotype assessed as concentration required for >= 3 log10 CFU/ml reduction in viable bacteria in sodium phosphate buffer at pH 7.4 after 1.5 hrs by liquid microdilution assay).
Assay type: functional
Summary of the method: as §2

Substance | Activity
H-FLPLIGRVLSGIL-NH2 [TEMPORIN A] | 12 µM

What follows are substances tested on Enterococcus faecium (assay: Bactericidal activity against Enterococcus faecium isolate 3 with AMP-CIP-CTX-ERY-GEN-LVX-SXT-TEC-VAN resistance phenotype assessed as concentration required for >= 3 log10 CFU/ml reduction in viable bacteria in sodium phosphate buffer at pH 7.4 after 1.5 hrs by liquid microdilution assay).
Assay type: functional
Summary of the method: as §2

Substance | Activity
H-FLPLIGRVLSGIL-NH2 [TEMPORIN A] | 12 µM

The substances below were run on Staphylococcus aureus (assay: Bactericidal activity against Staphylococcus aureus isolate 1 with AMC-AMP-CIP-ERY-GEN-OXA-RIF resistance phenotype assessed as concentration required for >= 3 log10 CFU/ml reduction in viable bacteria in 20% heat-inactivated human serum after 1.5 hrs by liquid microdilution assay).
Assay type: functional
Summary of the method: as §3

Substance | Activity
H-FLPLIGRVLSGIL-NH2 [TEMPORIN A] | 48 µM

The substances below were run on Acinetobacter baumannii (assay: Bactericidal activity against Acinetobacter baumannii isolate 3 with AMP-AMC-CFZ-CIP-IPM-SXT-TET-TOB resistance phenotype assessed as concentration required for >= 3 log10 CFU/ml reduction in viable bacteria in sodium phosphate buffer at pH 7.4 after 1.5 hrs by liquid microdilution assay).
Assay type: functional
Summary of the method: as §2

Substance | Activity
H-FLPLIGRVLSGIL-NH2 [TEMPORIN A] | 12 µM

These substances were tested on Pseudomonas aeruginosa (assay: Antimicrobial activity against Pseudomonas aeruginosa isolate 1 with AMP-CFZ-CIP-CTX-CXM-GEN-LVX-SXT-TET resistance phenotype at twofold bactericidal concentration after 10 to 30 mins by time kill assay).
Assay type: functional, organism-based
Summary of the method: as §1

Substance | Activity
H-FLPLIGRVLSGIL-NH2 [TEMPORIN A] | Active

Each substance was assayed on Enterococcus faecium (assay: Bactericidal activity against Enterococcus faecium isolate 5 with AMP-AMC-CIP-CLI-ERY-GEN-KAN-LVX-SXT-TEC-VAN resistance phenotype assessed as concentration required for >= 3 log10 CFU/ml reduction in viable bacteria in sodium phosphate buffer at pH 7.4 after 1.5 hrs by liquid microdilution assay).
Assay type: functional
Summary of the method: as §2

Substance | Activity
H-FLPLIGRVLSGIL-NH2 [TEMPORIN A] | 12 µM

The substances below were run on Acinetobacter baumannii (assay: Bactericidal activity against Acinetobacter baumannii isolate 2 with AMP-CFZ-CIP-LVX-PIP-SXT resistance phenotype assessed as concentration required for >= 3 log10 CFU/ml reduction in viable bacteria in sodium phosphate buffer at pH 7.4 after 1.5 hrs by liquid microdilution assay).
Assay type: functional
Summary of the method: as §2

Substance | Activity
H-FLPLIGRVLSGIL-NH2 [TEMPORIN A] | 12 µM

Each substance was assayed on Pseudomonas aeruginosa (assay: Bactericidal activity against Pseudomonas aeruginosa isolate 1 with AMP-CFZ-CIP-CTX-CXM-GEN-LVX-SXT-TET resistance phenotype assessed as concentration required for >= 3 log10 CFU/ml reduction in viable bacteria in sodium phosphate buffer at pH 7.4 after 1.5 hrs by liquid microdilution assay).
Assay type: functional
Summary of the method: as §2

Substance | Activity
H-FLPLIGRVLSGIL-NH2 [TEMPORIN A] | 48 µM

Each substance was assayed on Enterococcus faecium (assay: Antimicrobial activity against Enterococcus faecium isolate 3 with AMP-CIP-CTX-ERY-GEN-LVX-SXT-TEC-VAN resistance phenotype assessed as time to kill at bactericidal concentration).
Assay type: functional
Summary of the method: as §1

Substance | Time
H-FLPLIGRVLSGIL-NH2 [TEMPORIN A] | 5 min

These substances were tested on Pseudomonas aeruginosa (assay: Bactericidal activity against Pseudomonas aeruginosa isolate 3 with AMP-CFZ-CTX-CIP-GEN-IPM-LVX-SXT-TET-TOB resistance phenotype assessed as concentration required for >= 3 log10 CFU/ml reduction in viable bacteria in sodium phosphate buffer at pH 7.4 after 1.5 hrs by liquid microdilution assay).
Assay type: functional
Summary of the method: as §2

Substance | Activity
H-FLPLIGRVLSGIL-NH2 [TEMPORIN A] | 96 µM

Each substance was assayed on Enterococcus faecium (assay: Antimicrobial activity against Enterococcus faecium isolate 3 with AMP-CIP-CTX-ERY-GEN-LVX-SXT-TEC-VAN resistance phenotype assessed as time to kill at twofold the bactericidal concentration).
Assay type: functional, organism-based
Summary of the method: as §1

Substance | Activity
H-FLPLIGRVLSGIL-NH2 [TEMPORIN A] | inactive

Each substance was assayed on Stenotrophomonas maltophilia (assay: Bactericidal activity against Stenotrophomonas maltophilia isolate 2 with AMK-CIP-CTX-IPM-MEM-SAM-TZP resistance phenotype assessed as concentration required for >= 3 log10 CFU/ml reduction in viable bacteria in 20% heat-inactivated human serum after 1.5 hrs by liquid microdilution assay).
Assay type: functional
Summary of the method: as §3

Substance | Activity
H-FLPLIGRVLSGIL-NH2 [TEMPORIN A] | >192 µM

These substances were tested on Stenotrophomonas maltophilia (assay: Antimicrobial activity against Stenotrophomonas maltophilia isolate 2 with AMK-CIP-CTX-IPM-MEM-SAM-TZP resistance phenotype assessed as assessed as time to kill at twofold bactericidal concentration).
Assay type: functional
Summary of the method: as §1

Substance | Time
H-FLPLIGRVLSGIL-NH2 [TEMPORIN A] | 2 min

These substances were tested on Stenotrophomonas maltophilia (assay: Bactericidal activity against Stenotrophomonas maltophilia isolate 2 with AMK-CIP-CTX-IPM-MEM-SAM-TZP resistance phenotype assessed as concentration required for >= 3 log10 CFU/ml reduction in viable bacteria in sodium phosphate buffer at pH 7.4 after 1.5 hrs by liquid microdilution assay).
Assay type: functional
Summary of the method: as §2

Substance | Activity
H-FLPLIGRVLSGIL-NH2 [TEMPORIN A] | 12 µM

These substances were tested on Stenotrophomonas maltophilia (assay: Bactericidal activity against Stenotrophomonas maltophilia isolate 4 with AMK-CAZ-CIP-FEP-IPM-SAM-TZP resistance phenotype assessed as concentration required for >= 3 log10 CFU/ml reduction in viable bacteria in sodium phosphate buffer at pH 7.4 after 1.5 hrs by liquid microdilution assay).
Assay type: functional
Summary of the method: as §2

Substance | Activity
H-FLPLIGRVLSGIL-NH2 [TEMPORIN A] | 96 µM

Source: ChEMBL document CHEMBL1151458, “Comparative analysis of the bactericidal activities of amphibian peptide analogues against multidrug-resistant nosocomial bacterial strains” (2008)
